What all share (assay type): functional, cell-based
For one assay, the system named is PC-3. Nature of the assay: Cytotoxicity against human PC3 cells after 72 hrs by MTT assay. Particulars: PC-3, 72 h. The essentials:
(§1)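 Seeded at 0.2 × 10⁵ cells/ml, grown 24 h, then exposed 72 h to a range of concentrations (upper limit 30). MTT read-out: formazan dissolved in DMSO, absorbance at 540 nm, growth expressed as percent of DMSO-treated cells.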
(Formazan colour is commonly taken as a measure of viable cells.)

A further assay concerns PANC-1. Nature of the assay: Cytotoxicity against human PANC1 cells after 72 hrs by MTT assay. Conditions: PANC-1, 72 h. Summed up: as §1
Another assay concerns HT-29. Briefly: Cytotoxicity against human HT-29 cells after 72 hrs by MTT assay. Particulars: HT-29, 72 h. The essentials: as §1

One may read the IC50 as the concentration that inhibits the measured activity by half. A higher IC50 goes with lower potency.

Turning to `O=C1/C(=C/c2ccc(O)cc2)CCC/C1=C\c1ccc(O)cc1`, the IC50 worked out at 13.2 µM in the assay with PC-3, 13.2 µM with PANC-1 and 11.7 µM in the assay with HT-29.

For the compound `O=C(/C=C/c1ccc(Cl)cc1)/C=C/c1ccc(Cl)cc1`, the IC50 with PC-3 stood at 16.7 µM; in the assay with PANC-1 it was 14.1 µM; with HT-29, 10.9 µM.

As for `COc1cc(/C=C2\CC/C(=C\c3cc(OC)c(OC)c(OC)c3)C2=O)cc(OC)c1OC`, the IC50 with PC-3 is 16.4 µM; in the assay with PANC-1 it was 18.8 µM; in the assay with HT-29 it was 12.7 µM.

On to `COc1ccc(/C=C2\CCC/C(=C\c3ccc(OC)c(OC)c3)C2=O)cc1OC`, for which the IC50 in the assay on PC-3 was 5.2 µM; in the assay on PANC-1, 4.46 µM; in the assay with HT-29, 4 µM.

As for `O=C1/C(=C/c2ccc(Br)cc2)CC/C1=C\c1ccc(Br)cc1`, the values for the IC50 in the assay on PC-3, in the assay with PANC-1 and in the assay on HT-29 were greater than 30 µM, 25.3 µM and 19.9 µM, respectively.

Take `COc1ccc(/C=C2\CCC/C(=C\c3ccc(OC)c(OC)c3OC)C2=O)c(OC)c1OC`: the results for the IC50 with PC-3, in the assay on PANC-1 and with HT-29 were 8.22 µM, 11.6 µM and 7.14 µM, respectively.

Turning to `O=C1C(=Cc2ccc(O)cc2)CSCC1=Cc1ccc(O)cc1`, the IC50 was determined as 8.23 µM in the assay on PC-3, 12 µM in the assay on PANC-1 and 4.27 µM with HT-29.

Turning to `O=C(/C=C/c1ccc(O)cc1)/C=C/c1ccc(O)cc1`, the IC50 with PC-3 came to 9.68 µM; with PANC-1, 13.6 µM; in the assay on HT-29, 9.38 µM.

In the case of `COc1cc(/C=C2\CCC/C(=C\c3cc(OC)c(O)c(OC)c3)C2=O)cc(OC)c1O`, the IC50 turned out to be 4.14 µM with PC-3, 2.63 µM in the assay with PANC-1 and 2.7 µM in the assay with HT-29.

For `O=C1/C(=C/c2ccc(Cl)cc2)CCC/C1=C\c1ccc(Cl)cc1`, the IC50 came out at 11.3 µM with PC-3, 11.8 µM with PANC-1 and 7.75 µM in the assay with HT-29.

Turning to `O=C1/C(=C/c2ccc(F)cc2)CC/C1=C\c1ccc(F)cc1`, the IC50 was found to be 19 µM with PC-3, 19.7 µM in the assay with PANC-1 and 14.4 µM in the assay with HT-29.

Take `O=C1/C(=C/c2ccccn2)CCC/C1=C\c1ccccn1`: the IC50 with PC-3 came to 1.28 µM; with PANC-1, 1.3 µM; in the assay on HT-29 it was 1.43 µM.

Consider `COc1cc(/C=C/C(=O)/C=C/c2cc(OC)c(OC)c(OC)c2)cc(OC)c1OC`, for which the results for the IC50 with PC-3, in the assay on PANC-1 and with HT-29 were 4.63 µM, 3.38 µM and 1.68 µM, respectively.

Regarding `O=C1/C(=C/c2ccncc2)CC/C1=C\c1ccncc1`, the figures for the half-inhibitory concentration (IC50) in the assay with PC-3, in the assay with PANC-1 and with HT-29 were 5.58 µM, 7.88 µM and 7.58 µM, respectively.

For `COc1cc(/C=C2\CC/C(=C\c3ccc(O)c(OC)c3)C2=O)ccc1O`, the IC50 in the assay on PC-3 is 15.5 µM; in the assay on PANC-1 it was 15.5 µM; with HT-29, 9.7 µM.

Consider `O=C1/C(=C/c2ccccn2)COC/C1=C\c1ccccn1`, for which the IC50 with PC-3 was 1.88 µM; in the assay with PANC-1, 3.24 µM; with HT-29, 3.28 µM.

Regarding `COc1ccc(/C=C2\COC/C(=C\c3ccc(OC)c(OC)c3OC)C2=O)c(OC)c1OC`, the IC50 came to 2.74 µM in the assay on PC-3, 2.67 µM with PANC-1 and 2.45 µM in the assay on HT-29.

Regarding `COc1ccc(/C=C2\CCC/C(=C\c3ccc(OC)cc3)C2=O)cc1`, the IC50 in the assay with PC-3 worked out at 12.3 µM; with PANC-1, 15.9 µM; in the assay on HT-29, 13.7 µM.

`O=C1/C(=C/c2ccc(Cl)cc2)CC/C1=C\c1ccc(Cl)cc1`: the IC50 in the assay on PC-3 came to 25 µM; with PANC-1, 23.2 µM; in the assay with HT-29 it was 15.9 µM.

`COc1cc(/C=C/C(=O)/C=C/c2cc(OC)c(O)c(OC)c2)cc(OC)c1O`: the IC50 was 3.41 µM in the assay with PC-3, 2.23 µM in the assay on PANC-1 and 2.24 µM in the assay with HT-29.

As to `COc1ccc(/C=C/C(=O)/C=C/c2ccc(OC)c(OC)c2)cc1OC`, the IC50 in the assay on PC-3 turned out to be 2.98 µM; in the assay with PANC-1, 3.39 µM; in the assay with HT-29, 2.17 µM.

As to `O=C1/C(=C/c2ccncc2)CSC/C1=C\c1ccncc1`, the IC50 in the assay with PC-3 worked out at 0.7 µM; in the assay on PANC-1 it was 1.14 µM; with HT-29, 1.29 µM.

Take `O=C(/C=C/c1ccc(F)cc1)/C=C/c1ccc(F)cc1`: the IC50 in the assay on PANC-1 was 12.5 µM; in the assay with HT-29, 9.35 µM.

Values taken from ChEMBL document CHEMBL2034978, “Synthesis and evaluation of curcumin-related compounds for anticancer activity” (Eur J Med Chem, 2012).
